Source: PubChem BioAssay
Cneo AK release: Cryptococcus neoformans cell lysis inducers, primary screen, AK release luminescence, single concentration; C. neoformans lysis, adenylate kinase release luminescence, 4 h; normalised: neutral wells 0, clomiphene wells 100; lysis activity, % at 15 µM; 0.2% of 360,000 active;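 active means mean lysis activity across replicates of at least 80%, whatever share of replicates individually reach that level; inactive means mean lysis activity below 80%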
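Test system: log-phase Cryptococcus neoformans yeast cells; Quantity: yeast cell density of 5 × 10^6 cells/mL; Buffer or medium: YPD; Doses: single compound concentration per well; Timing: 4 h at 37 °C static, read 1 h later; Measured by: AK luminescence; Read-out basis: lysis from increased AK signal; Control set: Clomiphene as positive control.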
DENV2 CPE rescue: inhibitors of DENV2 cytopathic effect, primary screen, cell-based, plate reader, single concentration; 1.7% of 350,000 active; AID 651640, 2012; CPE inhibition, % at 9.99 µM; DENV2-infected cells, cytopathic effect rescue; in the data active means CPE inhibition above about 20%, passing the limit was not always enough; inconclusive means no clear call, values can overlap the other calls; tested in BHK-21 cells;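 further: 0% = median of neutral control wells and 100% = median of positive control wells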
Xi reactivation: activators of inactive X chromosome reactivation, primary screen, imaging, XiGFP fibroblasts, GFP high-content imaging, set 2; XiGFP mouse fibroblasts, % GFP-positive cells imaging, 3 d; cells co-treated with 5-aza-dC sensitizer; scaled so ellipticine positive control = 100%; 0.055% of 360,000 active; AID 743238, 2013; activation, % at 7.58 µM;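 active means mean normalized replicate activation at least 10% and every replicate at or above 10%; inconclusive means only one of the two criteria met; inactive means mean below 10% and not all replicates reach 10%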;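 further: 0% = median of on-plate neutral control wells and 100% = ellipticine 6 µM median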
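Assay system: SV40-immortalized XiGFP fibroblast cells, line 68-5-11; buffer or medium: DMEM plus 5-aza-dC sensitizer; compound: one concentration, pinned; timing: compounds 3 days, fix/stain 15 min at room temperature; benchmarks: positive control ellipticine, 6 µM final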
C2C12 statin: suppressors of statin myotoxicity in C2C12 myotubes, primary screen, cell-based, single point, plate reader; 0.78% of 330,000 active; rescue of ATP level, % at 7.49 µM; C2C12 myotubes + simvastatin, ATP luminescence, 48 h; scaled: DMSO 0, geranylgeraniol control 100;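 active means mean ATP rescue above about 67%, or every replicate alone reaching that limit, limit read from the data, passing the limit was not always enough; inconclusive means no clear call, values can overlap the other calls; inactive means mean under the limit and some replicate under it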;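 further: myotubes were challenged with 10 µM simvastatin during compound exposure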
An asterisk follows results filed as active; u = inconclusive; x = no result given. In the library only some 2.1% were active in any assay of this set; here they are far more common.

SMILES | Cneo AK release | DENV2 CPE rescue | Xi reactivation | C2C12 statin
CCCN1[C@@H]2c3ccc(-c4ccc(F)cc4)c(=O)n3C[C@H]1[C@H](CO)[C@H]2C(=O)OC | -0.2 | -3.8 | 0.3 | -3.2
N#Cc1cccc(-c2ccc([C@@H]3[C@@H](CO)N4CCCCN(C(=O)Cc5ccccc5)C[C@@H]34)cc2)c1 | 1.1 | 37.7* | 0.1 | x
Cc1cccc(NP(C)(=O)c2nc3c(s2)CCCC3)c1 (stereo not drawn) | -2.5 | 3.7 | 0.1 | 142.7*
O=C(Cc1ccccc1)N1C[C@H]2[C@@H](c3ccccc31)[C@H](CO)N2Cc1ccccc1 | 0.8 | u | 0.4 | 2.3
CNc1ccc2oc(C[C@H]3O[C@@]4(CC[C@H]3C)O[C@H]([C@H](C)C(=O)c3ccc[nH]3)[C@H](C)C[C@H]4C)nc2c1C(=O)O | -1.5 | 43.2* | -0.1 | -263.2
COC(=O)[C@H]1N[C@H]2c3ccc(C4=CCCC4)c(=O)n3C[C@H]2[C@@H]1CO | -3.3 | 127.7* | 0.7 | 36.0
O=C1NC(=S)N(c2ccc(Cl)cc2)C(=O)/C1=C/N1CCN(C(=O)c2ccco2)CC1 | x | x | x | 77.4*
Cc1ccccc1C(=O)NCCN1CCC2(CC1)C(=O)NCN2c1ccccc1 | x | -1.3 | 0.0 | x
CS(=O)(=O)N1C[C@@H]2C(c3ccc(Br)cc3)[C@H](C1)N2CC1CC1 (stereo partly drawn) | x | x | 0.3 | x
CCOC(=O)[C@]12Cc3cc(N(C)C)ccc3[C@H]1N(Cc1ccccc1)C(=O)c1ccccc12 | -3.4 | -3.9 | 0.1 | 95.2*
C/C=C/c1ccc([C@H]2[C@@H](CO)N3CCCCN(C(=O)Cc4ccncc4)C[C@H]23)cc1 | -2.6 | u | 0.0 | -17.2
O=C(Nc1ccc(C(F)(F)F)cc1)OC1CN2CCC1CC2 (stereo not drawn) | x | 38.6* | 0.2 | x
CC(=O)c1ccc2c(c1)C1C(Cl)C(Sc3ccccc3[N+](=O)[O-])CC1C(c1ccccc1[N+](=O)[O-])N2 (stereo not drawn) | -0.3 | x | x | 80.8*
COc1ccc(CC(=O)N(CCN(C)C)CC2CCCN(Cc3ccccc3F)C2)cc1 (stereo not drawn) | -0.2 | 26.6* | -0.1 | 0.6
C=CCN1CC[C@]23c4c5ccc(O)c4OC2C(O)C=CC3[C@H]1C5 (stereo partly drawn) | 0.8 | 130.9* | x | -1.0
C=CCOC(=O)C1=C(C)OC(N)=C(C#N)C12C(=O)N(CN1CCOCC1)c1ccccc12 (stereo not drawn) | 2.4 | x | x | 111.2*
COC(=O)C1=C(c2ccc(F)cc2OCc2ccccc2)C[C@@H]2CC[C@H]1N2C(=O)N1CCCCC1 | -1.1 | -11.4 | -0.2 | -4.7
Cc1cc(=O)oc2cc(OCC(=O)N3CCC(C(=O)O)(c4ccccc4)CC3)ccc12 | -2.3 | 74.9* | x | -5.5
O=C(Cc1ccccn1)N1CCCCN2[C@H](CO)[C@@H](c3ccc(C#Cc4ccccc4)cc3)[C@@H]2C1 | 2.0 | -6.5 | 0.0 | x
O=C(NCc1cccnc1)Nc1ccc([N+](=O)[O-])cc1 | -1.2 | 35.9* | 0.1 | x
O=c1ccc2cc(OC3O[C@H](CO)[C@@H](O)[C@H](O)[C@H]3O)c(O)cc2o1 (stereo partly drawn) | -1.5 | 7.7 | -0.1 | -1.7
O=C(Cc1cccnc1)N1CCCCN2[C@H](CO)[C@@H](c3ccc(C#CC4CC4)cc3)[C@H]2C1 | 51.2 | 7.1 | x | x
COc1ccc(Oc2cc(NC(=O)c3nn(C)cc3[N+](=O)[O-])cc([N+](=O)[O-])c2)cc1 | 0.0 | 2.7 | x | 97.0*
COC(=O)C1=C(c2cccc(OCc3ccccc3)c2)C[C@@H]2CC[C@H]1N2C(=O)NCc1ccc(Cl)cc1 | 2.1 | 24.6* | -0.1 | 3.5
CCOC(=O)C1=C(C)OC(N)=C(C#N)C12C(=O)N(C)c1ccccc12 (stereo not drawn) | x | x | x | 5.9
CC(=Nc1ccc2c(c1)CCC2)c1c(O)n(C)c(=O)n(C)c1=O | 0.2 | x | x | -11.4
O=C(NCCN1CCC2(CC1)C(=O)NCN2c1ccccc1)c1ccccc1F | x | 30.8* | 0.1 | x
CCC(=Nc1ccc2c(c1)CCC2)c1c(O)n(C)c(=O)n(C)c1=O | -0.8 | x | x | 111.8*
O=c1[nH]c2ccccc2n1C1CCN(C(c2cc3ccccc3o2)c2nnnn2-c2ccc3c(c2)OCCO3)CC1 (stereo not drawn) | -0.3 | -12.1 | 0.0 | -38.7
COC(=O)C1=C(c2cc3ccccc3s2)C[C@@H]2CC[C@H]1N2C(=O)NCc1ccccc1 | 0.7 | 117.2* | 0.1 | -3.8
